Assay outcomes deposited in PubChem BioAssay by several laboratories.
In the library only some 4.2% were active in any assay of this set; here they are far more common.
AI-2 QS mod: modulates the Vibrio harveyi AI-2 quorum sensing system; activity change, % at 7.5 µM; Vibrio harveyi JMH597 AI-2 luminescence/OD600 ratio, 9 h; stronger effect = lower value; strain lacks LuxN and CqsS sensors; 0 = neutral-control median; 300,000 tested, 0.4% active; in the data active = activity change below about -75%, passing the limit was not always enough;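 also: luminescence divided by OD600 gain over 9 h not by final OD600 alone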
Cl transport mod: modulators of human KCC2 chloride dependent transport; Q9H2X9; KCC2 cells, thallium flux FluoZin-2 fluorescence; B-score of Tl+ flux slope (higher = more flux/activation; lower = inhibition) at 10 µM; 190,000 tested, 2.2% active; AID 1456;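 active = thallium flux slope and its plate-corrected score both differing from the plate sample mean at a set confidence after two filtering rounds, in either direction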;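 also: slope of fluorescence scaled to starting intensity during 10 to 20 s after thallium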
hERG rescue: compounds protecting human hERG from proarrhythmic drug block; activation (rescue from dofetilide block), less the hit threshold, % at 10 µM; CHO-hERG, FluxOR thallium flux, dofetilide IC70 present; 310,000 tested, 0.51% active; AID 1511;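 active = activation above the mean of controls blocked by dofetilide plus 5 SD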;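 also: thallium influx through hERG after potassium depolarization seen as dye fluorescence rise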
KCNQ1 act: potentiators or activators of human KCNQ1 potassium channel. B-score at 10 µM. 310,000 tested, 0.35% active. AID 2648. CHO-K1 KCNQ1, thallium flux FluxOR fluorescence; stronger effect = higher value. P51787;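 active = fluorescence ratio B-score, a plate-corrected score, at least three library SD, with initial intensity B-score within 5 SD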
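Assay system: CHO-K1 cells stably expressing KCNQ1. Medium: assay buffer for compound exposure, DMSO matched across wells. Timing: 37 °C overnight plating, 90-min dark dye load, 20-min compound pretreatment. Signal: kinetic FluxOR fluorescence, 10 s baseline plus 110 s post-stimulus.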
SUMO Mot1 rescue: inhibitors of SUMOylation pathway: yeast Mot1-301 growth rescue. growth rescue, % at 18.8 µM. 320,000 tested, 1% active. S. cerevisiae Mot1-301 growth rescue, ATP luminescence, 38.5C; percent above DMSO median, 100 means doubled;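 active = every valid replicate shows activation above 250% relative to neutral control wells; inactive = the rest, any valid replicate at or below 250%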;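 also: OY570 slx delta 5 strain wells were the positive control but not used for scaling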
KCNQ1 block: blocks the human KCNQ1 potassium channel; CHO-K1 KCNQ1, FluxOR thallium flux fluorescence; stronger effect = higher value; B-score at 10 µM; P51787; 310,000 tested, 1.3% active;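 active = compounds whose thallium flux B-score, printed positive for inhibition, exceeds three library SD while starting fluorescence stays within three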;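 also: channel opened by potassium depolarization with thallium stimulus after 20 min compound exposure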
Starred values were filed as active, the others as inactive; i = inactive; ? = inconclusive; / = no result given; + = active, no number.

SMILES	AI-2 QS mod	Cl transport mod	hERG rescue	KCNQ1 act	SUMO Mot1 rescue	KCNQ1 block
O=C(O)CC/C(=N\NC(=O)c1ccccc1Br)c1ccccc1	21.3	1.18	-7.0	i	10.9	i
Cc1ccc(S(=O)(=O)c2nc(-c3ccccc3Cl)oc2N(C)C)cc1	33.9	/	-2.1	i	5.9	i
O=C(COc1ncnc2ccccc12)NCCC1=CCCCC1	-34.6	-0.702	-8.9	i	-12.6	i
Cc1ccccc1C(=O)NNC(=S)NC(=O)c1ccc(Cl)cc1Cl	21.0	27.8*	-15.2	15*	-7.4	i
COc1ccc(NC(=O)COc2cccnc2[N+](=O)[O-])cc1OC	15.6	0.941	-10.4	i	0.1	i
O=C(c1cccc(Br)c1)N1CCN(S(=O)(=O)N2CCCCC2)CC1	11.8	/	-8.2	i	/	i
CC(C)N(Cc1ccccc1)C(=S)Nc1ccc(F)cc1	26.9	0.0519	13.8*	i	-6.1	i
Cc1ccc(N2C(=O)CC(Sc3cccs3)C2=O)cc1 (stereo not drawn)	-17.2	0.259	-13.0	i	319.6*	i
COC(=O)/C=C/S(=O)(=O)c1ccc(NC(C)=O)cc1	?	/	-21.5	i	-10.4	6*
Cc1ccc(C(=O)C(c2ccccc2)N2Cc3ccccc3C2=N)cc1 (stereo not drawn)	17.3	-0.796	-16.6	i	0.3	11*
O=S(=O)(c1cccs1)N1CCN(c2ncccn2)CC1	20.3	0.00264	-11.4	i	+	i
CCCN1C(=O)c2ccc(C(=O)Nc3ccccc3C(=O)O)cc2C1=O	15.3	/	-5.8	i	-2.0	i
NC(=O)c1cccc(C(N)=O)n1	-19.9	1.46	-7.7	i	-11.1	i
Cc1cc(O)c2c(c1)C(=O)c1cc(O)cc(O)c1C2=O	22.3	/	-9.3	i	2.9	6*
CN(CC(=O)Nc1ccccc1C(F)(F)F)C(=O)CSc1nnc(-c2ccncc2)n1C	/	/	/	/	-14.5	/
FC(F)(F)Oc1ccc(NC(=S)Nc2ccc(OC(F)(F)F)cc2)cc1	?	-1.12	-17.6	i	2.8	10*
COCc1[nH][nH]c(=O)c1/C=N/N1CCOCC1	15.1	-0.609	-13.0	i	-2.8	i
O=C(Nc1nc(=O)c2ccccc2s1)c1ccc(Cl)cc1	13.6	/	43.0*	36*	-2.8	i
COC1=CC(=Cc2c(N)n3nc(CC(=O)N4CCCCC4)sc3nc2=O)C=C(OC)C1=O	17.6	/	-8.3	i	6.3	10*
S=c1[nH]c(-c2ccc(Cl)cc2)cs1	-1.3	55.4*	86.6*	17*	29.6	i
O=C(CC(=O)Nc1ccccc1F)Nc1ccccc1F	6.8	/	-2.8	i	16.1	i
C[n+]1ccn(CC(=O)c2cccs2)c1	6.9	/	-6.4	i	15.9	i
CC(N=Cc1c(O)c2ccccc2oc1=O)C(=O)O (stereo not drawn)	-1.4	-0.152	-20.6	i	2.9	i
Cc1ccc(-c2cnc(-c3ccccc3C(=O)O)o2)cc1	16.5	/	-13.7	i	36.2	i
Cn1c(=O)c2c(nc3n2CC(O)CN3c2ccc(O)cc2)n(C)c1=O (stereo not drawn)	7.3	/	-7.9	i	-12.2	i
SMILES	AI-2 QS mod	Cl transport mod	hERG rescue	KCNQ1 act	SUMO Mot1 rescue	KCNQ1 block
COc1ccc(NC(=O)c2ccccc2Oc2ccccc2)c(OC)c1	8.0	/	-8.7	i	9.0	i
CCOC(=O)C1CCCN(Cc2nc(CC3CC3)no2)C1 (stereo not drawn)	12.5	0.667	-10.7	i	+	i
Cc1ccc(-n2[nH]c(C)c(C=Nc3cc(C)ccn3)c2=O)cc1	-14.0	4.24*	-1.4	i	-20.9	i
CCCn1c(N)c(N(CCOC)C(=O)CSc2c(Cl)cccc2Cl)c(=O)[nH]c1=O	/	/	/	/	-2.8	/
NS(=O)(=O)c1ccc(NC(=S)NC2CC2)cc1	14.9	0.859	-1.6	i	691.4*	i
Cc1cc(C(=O)NC(=S)Nc2ccccc2N2CCCC2)ccc1[N+](=O)[O-]	31.8	2.28	-10.0	i	-4.6	i
CCOc1ccc(N2C(=O)C3Sc4[nH]c(=O)sc4C(c4ccc(OC)c(OC)c4)C3C2=O)cc1 (stereo not drawn)	15.1	-3.84	-12.4	i	-1.9	i
Cc1ccc(NC(=S)NNc2ncc(C(F)(F)F)cc2Cl)c(C)c1	2.7	4.26*	-7.8	i	5.5	i
Cc1ccccc1OCCn1cnc2cc([N+](=O)[O-])ccc2c1=O	9.9	0.915	-21.1	i	37.3	i
NC(N)=N/N=C/c1ccc2cccc(OCc3ccccc3)c2n1	27.3	-0.0284	-25.4	i	-7.4	6*
N#Cc1ccccc1NS(=O)(=O)c1cc2c3c(c1)CCN3C(=O)CC2	9.2	/	-8.6	i	-4.8	i
COC(=O)c1ccc(C(NC(=O)OCc2ccccc2)/C(C)=C/[C@@H](C)C(=O)NCc2ccc(-c3ccccc3)cc2)cc1 (stereo partly drawn)	4.0	-0.785	-14.3	i	31.5	i
O=S(=O)(NC1CCCCC1)c1ccc(-c2csnn2)s1	22.3	-0.872	-0.4	i	297.0*	i
Oc1c(Br)cc(Br)cc1C=NCc1ccc(F)cc1	29.0	-1.02	0.5	12*	95.1	i
COc1ccccc1OCC(=O)/C=C1/N(C)c2ccccc2C1(C)C	8.5	-1.93	-22.5	i	12.1	i
Cc1cc(-c2ccc(C(C)C)c(S(=O)(=O)N3CCC(C)CC3)c2)on1	29.2	/	-5.5	i	-4.0	15*
O=C(Cc1ccccc1)c1c[nH]c(C(=O)NCCCn2ccnc2)c1	0.4	0.502	2.0	i	6.3	i
C=C1CCC2[C@](C)(CO[C@@H]3O[C@H](CO)[C@@H](O)[C@H](O)[C@H]3O)CCC[C@@]2(C)[C@@H]1CCC1=CCOC1=O (stereo partly drawn)	/	/	/	/	389.7	/
COc1ccc(/C=N\Nc2ccccc2[N+](=O)[O-])c(C(=O)O)c1OC	-0.9	/	-7.9	i	974.0*	i
COc1ccc(Cl)cc1-c1n[nH]c(=S)n1C1CCCCC1	0.6	0.0257	2.6	i	-9.0	i
O=C(CSc1nnc(CNC(=O)c2ccccc2)o1)Nc1ccc2c(c1)OCCO2	23.7	/	-13.1	i	49.6	i
Cc1ccc(C(=O)CCc2ccc(N)cc2)cc1	-5.4	/	-9.2	i	318.1*	i
CCCCn1c(N)c(C(=S)NC(=O)CC(C)C)c(=O)n(C)c1=O	/	23.5*	/	/	/	/
O=C1OC(=O)c2cc([N+](=O)[O-])ccc21	/	/	/	/	-2.7	/
CCCCCCCCCc1nc2sc3c(c2c(=O)n1NC(=O)c1ccc([N+](=O)[O-])cc1)CC(C)(C)OC3	64.2	0.0459	-9.7	i	522.5	7*
